Results from paper PMC4514009 (Journal of Radioanalytical and Nuclear Chemistry, 2010).

System: NMDAR
Experiment: Autoradiography of NMDAR in vitro by storage phosphor imaging
Format: binding, Sprague–Dawley (SD) rat
Details: EB 0.3 mg pretreatment of slides
How it was run: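 Sagittal brain sections from one healthy Sprague–Dawley rat (290 g) were fixed and air-dried, then shaken 30 min at room temperature in 50 mM Tris–HCl (pH 7.4) with 120 mM NaCl. EB 0.3 mg (60 μL) or saline was applied to the slides, which were preincubated 30 min at room temperature, then incubated with the radiotracer. They were washed three times for 30 min in ice-cold Tris–HCl and exposed 30 min to a phosphor screen. DLU mm−2 were read by ROI, and hippocampus/thalamus ratios were taken per section.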

## O=c1c2ccccc2[se]n1-c1ccccc1 [EB, Ebselen]
  effect on accumulation of ^99mTc-PQQ in hippocampus and cortex: can be inhibited
